In general, EC50 refers to the midpoint of the concentration-response curve.

The subject of the test is Vaccinia virus. As to the kind of experiment: Antiviral activity against Vaccinia virus Lederle infected in HELF cells assessed as inhibition of virus-induced cytopathogenicity. The following applies: Orthopoxvirus vaccinia. Format: functional, organism-based. The method, boiled down:
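Confluent human embryonic lung fibroblast monolayers in 96-well plates were infected with 100 CCID50 of virus or, for VZV, 20 PFU, in the presence of varying compound concentrations. For HCMV/VZV-type assays, residual virus was removed after 1–2 h before compound addition. Cytopathicity or plaque formation was scored once complete in untreated infected controls. […] Highest concentration tested was 100 μM.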
For orientation: Cytopathic effects are the visible damage that an infection or toxin causes in cultured cells.
`Nc1nc2c(ncn2COC(CO)CO)c(=O)[nH]1` [GANCICLOVIR]: the EC50 was above 100 µM. Under `C#C[C@@]1(O)[C@@H](CO)O[C@@H](n2cc(Cl)c3c(Cl)ccnc32)[C@@H]1O` stands above 100 µM; under `C#C[C@@]1(O)[C@@H](CO)O[C@@H](n2ccc3c(Cl)ccnc32)[C@@H]1O`, above 100 µM; under `Nc1nc2c(ncn2COCCO)c(=O)[nH]1` [ACYCLOVIR], above 250 µM. Take `C#C[C@@]1(O)[C@@H](CO)O[C@@H](n2cc(I)c3c(Cl)ccnc32)[C@@H]1O`: the 50% effective concentration (EC50) is above 100 µM.

For the compound `CC[C@@]1(O)[C@@H](CO)O[C@@H](n2cc(Cl)c3c(N)ncnc32)[C@@H]1O`, the 50% effective concentration (EC50) worked out at 0.73 µM. Under `C#C[C@@]1(O)[C@@H](CO)O[C@@H](n2cc(Br)c3c(Cl)ccnc32)[C@@H]1O` stands above 100 µM.

The record behind these values is ChEMBL document CHEMBL4270599, “Synthesis of a 3'-C-ethynyl-β-d-ribofuranose purine nucleoside library: Discovery of C7-deazapurine analogs as potent antiproliferative nucleosides” (Eur J Med Chem, 2018).
